Measured values from ChEMBL document CHEMBL2040809, “Synthesis and biological activity evaluation of cytidine-5'-deoxy-5-fluoro-N-[(alkoxy/aryloxy)] carbonyl-cyclic 2',3'-carbonates” (Eur J Med Chem, 2012).
Converted amounts (≈) assume the structure as drawn.

Experiments:
Salmonella typhimurium [1] = test: Mutagenic activity in Salmonella typhimurium TA98 at 0.312 to 5 mg/plate preincubated for 20 mins before addition in presence of liver S9 mixture; type: toxicity, organism-based; settings: salmonella enterica subsp. enterica serovar typhimurium
Summary of the method: (§1)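 Pre-incubation trial (Trial II) with histidine-dependent auxotrophs. Test solution is pre-incubated with bacterial suspension and S9 mix (10% v/v) or substitution buffer before plating on selective agar. Revertant colonies are counted against the concurrent vehicle control. Triplicate plates per dose and per control (negative, vehicle, positive reference mutagens).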

Salmonella typhimurium [2] = test: Mutagenic activity in Salmonella typhimurium TA100 at 0.312 to 5 mg/plate measured after incubation of upside down for 48 hrs in presence of liver S9 mixture; type: toxicity, organism-based; settings: salmonella enterica subsp. enterica serovar typhimurium, s9, 48 h
Summary of the method: (§2)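 Plate incorporation trial (Trial I) with histidine-dependent auxotrophs. Revertant colonies are counted against the concurrent vehicle control. Each dose and each control, including negative, vehicle and positive reference mutagens, run in triplicate plates.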

Salmonella typhimurium [3] = test: Mutagenic activity in Salmonella typhimurium TA1537 at 0.312 to 5 mg/plate preincubated for 20 mins before addition in absence of liver S9 mixture; type: toxicity, organism-based; settings: salmonella enterica subsp. enterica serovar typhimurium; summary of the method: as §1
Salmonella typhimurium [4] = test: Mutagenic activity in Salmonella typhimurium TA98 at 0.312 to 5 mg/plate measured after incubation of upside down for 48 hrs in presence of liver S9 mixture; type: toxicity, organism-based; settings: salmonella enterica subsp. enterica serovar typhimurium, s9, 48 h; summary of the method: as §2
Salmonella typhimurium [5] = test: Mutagenic activity in Salmonella typhimurium TA1535 at 0.312 to 5 mg/plate measured after incubation of upside down for 48 hrs in presence of liver S9 mixture; type: toxicity, organism-based; settings: salmonella enterica subsp. enterica serovar typhimurium, s9, 48 h; summary of the method: as §2
Salmonella typhimurium [6] = test: Mutagenic activity in Salmonella typhimurium TA1537 at 0.312 to 5 mg/plate measured after incubation of upside down for 48 hrs in presence of liver S9 mixture; type: toxicity, organism-based; settings: salmonella enterica subsp. enterica serovar typhimurium, s9, 48 h; summary of the method: as §2
[7] = Cytotoxicity against human PZ-HPV-7 cells after 3 days MTT assay; type: functional, cell-based; settings: 72 h
Summary of the method: (§3)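 Cells held as monolayers in DMEM with 10% supplement. Seeded in 96-well plates on day 0 at densities set by doubling time: 1 × 10⁴/mL for HeLa and NCI-69, 2 × 10⁴/mL for MCF-7, 3 × 10⁴/mL for PZ-HPV-7. Five dilutions (10⁻⁸–5 × 10⁻⁶ mol/l), freshly prepared, added for 72 h. Growth read by MTT (succinate dehydrogenase activity); IC50 derived.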

NCI-H69 = test: Cytotoxicity against human NCI-H69 cells after 3 days MTT assay; type: functional, cell-based; settings: NCI-H69, 72 h; summary of the method: as §3
Salmonella typhimurium [8] = test: Mutagenic activity in Salmonella typhimurium TA100 at 0.312 to 5 mg/plate preincubated for 20 mins before addition in absence of liver S9 mixture; type: toxicity, organism-based; settings: salmonella enterica subsp. enterica serovar typhimurium; summary of the method: as §1
L1210 [9] = test: Antitumor activity against mouse L1210 cells xenografted in BDF-1 mouse assessed as increase in mean survival time at 0.080 mmol/kg, po administered 5 days in a week for 3 weeks
Salmonella typhimurium [10] = test: Mutagenic activity in Salmonella typhimurium TA100 at 0.312 to 5 mg/plate preincubated for 20 mins before addition in presence of liver S9 mixture; type: toxicity, organism-based; settings: salmonella enterica subsp. enterica serovar typhimurium; summary of the method: as §1
HeLa = test: Cytotoxicity against human HeLa cells after 3 days MTT assay; type: functional, cell-based; settings: 72 h; summary of the method: as §3
Salmonella typhimurium [11] = test: Mutagenic activity in Salmonella typhimurium TA100 at 0.312 to 5 mg/plate measured after incubation of upside down for 48 hrs in absence of liver S9 mixture; type: toxicity, organism-based; settings: salmonella enterica subsp. enterica serovar typhimurium; summary of the method: as §2
Salmonella typhimurium [12] = test: Mutagenic activity in Salmonella typhimurium TA1535 at 0.312 to 5 mg/plate preincubated for 20 mins before addition in absence of liver S9 mixture; type: toxicity, organism-based; settings: salmonella enterica subsp. enterica serovar typhimurium; summary of the method: as §1
MCF7 = test: Cytotoxicity against human MCF7 cells after 3 days MTT assay; type: functional, cell-based; settings: MCF7, 72 h; summary of the method: as §3
L1210 [13] = test: Antitumor activity against mouse L1210 cells xenografted in BDF-1 mouse assessed as increase in mean survival time at 0.16 mmol/kg, po administered 5 days in a week for 3 weeks
Salmonella typhimurium [14] = test: Mutagenic activity in Salmonella typhimurium TA98 at 0.312 to 5 mg/plate preincubated for 20 mins before addition in absence of liver S9 mixture; type: toxicity, organism-based; settings: salmonella enterica subsp. enterica serovar typhimurium; summary of the method: as §1
Salmonella typhimurium [15] = test: Mutagenic activity in Salmonella typhimurium TA1537 at 0.312 to 5 mg/plate preincubated for 20 mins before addition in presence of liver S9 mixture; type: toxicity, organism-based; settings: salmonella enterica subsp. enterica serovar typhimurium; summary of the method: as §1
Salmonella typhimurium [16] = test: Mutagenic activity in Salmonella typhimurium TA102 at 0.312 to 5 mg/plate measured after incubation of upside down for 48 hrs in presence of liver S9 mixture; type: toxicity, organism-based; settings: salmonella enterica subsp. enterica serovar typhimurium, s9, 48 h; summary of the method: as §2
Salmonella typhimurium [17] = test: Mutagenic activity in Salmonella typhimurium TA1535 at 0.312 to 5 mg/plate measured after incubation of upside down for 48 hrs in absence of liver S9 mixture; type: toxicity, organism-based; settings: salmonella enterica subsp. enterica serovar typhimurium; summary of the method: as §2
Salmonella typhimurium [18] = test: Mutagenic activity in Salmonella typhimurium TA1535 at 0.312 to 5 mg/plate preincubated for 20 mins before addition in presence of liver S9 mixture; type: toxicity, organism-based; settings: salmonella enterica subsp. enterica serovar typhimurium; summary of the method: as §1
Salmonella typhimurium [19] = test: Mutagenic activity in Salmonella typhimurium TA102 at 0.312 to 5 mg/plate preincubated for 20 mins before addition in absence of liver S9 mixture; type: toxicity, organism-based; settings: salmonella enterica subsp. enterica serovar typhimurium; summary of the method: as §1
Salmonella typhimurium [20] = test: Mutagenic activity in Salmonella typhimurium TA102 at 0.312 to 5 mg/plate measured after incubation of upside down for 48 hrs in absence of liver S9 mixture; type: toxicity, organism-based; settings: salmonella enterica subsp. enterica serovar typhimurium; summary of the method: as §2
Salmonella typhimurium [21] = test: Mutagenic activity in Salmonella typhimurium TA1537 at 0.312 to 5 mg/plate measured after incubation of upside down for 48 hrs in absence of liver S9 mixture; type: toxicity, organism-based; settings: salmonella enterica subsp. enterica serovar typhimurium; summary of the method: as §2
Salmonella typhimurium [22] = test: Mutagenic activity in Salmonella typhimurium TA102 at 0.312 to 5 mg/plate preincubated for 20 mins before addition in presence of liver S9 mixture; type: toxicity, organism-based; settings: salmonella enterica subsp. enterica serovar typhimurium; summary of the method: as §1
Salmonella typhimurium [23] = test: Mutagenic activity in Salmonella typhimurium TA98 at 0.312 to 5 mg/plate measured after incubation of upside down for 48 hrs in absence of liver S9 mixture; type: toxicity, organism-based; settings: salmonella enterica subsp. enterica serovar typhimurium; summary of the method: as §2
L1210 [24] = test: Antitumor activity against mouse L1210 cells xenografted in BDF-1 mouse assessed as increase in mean survival time at 1.5 mmol/kg, po qd for 2 weeks; type: functional
Summary of the method: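 Male BDF-1 mice inoculated intraperitoneally on day 0 with L1210 leukemia cells (1 × 10⁶/mL). Cells were kept in RPMI 1640 with 10% fetal bovine serum at 37 °C, 5% CO₂, subcultured once or twice weekly, and resuspended in PBS. Compounds were given orally, with maximum doses set from acute toxicity. Read-out was mean survival time versus untreated control.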

SMILES	Activity (Salmonella typhimurium [1])	Activity (Salmonella typhimurium [2])	Activity (Salmonella typhimurium [3])	Activity (Salmonella typhimurium [4])	Activity (Salmonella typhimurium [5])	Activity (Salmonella typhimurium [6])	IC50 [7] [µg/mL]	IC50 (NCI-H69) [µg/mL]	Activity (Salmonella typhimurium [8])	Activity (Salmonella typhimurium [10])	IC50 (HeLa) [µg/mL]	Activity (Salmonella typhimurium [11])	Activity (Salmonella typhimurium [12])	IC50 (MCF7) [µg/mL]	Activity (Salmonella typhimurium [14])	Activity (Salmonella typhimurium [15])	Activity (Salmonella typhimurium [16])	Activity (Salmonella typhimurium [17])	Activity (Salmonella typhimurium [18])	Activity (Salmonella typhimurium [19])	also measured
CCCCCOC(=O)Nc1nc(=O)n([C@@H]2O[C@H](C)[C@@H](O)[C@H]2O)cc1F [CAPECITABINE]	Non-toxic	Non-toxic	Non-toxic	Non-toxic	Non-toxic	Non-toxic	160 (≈ 445 µM)	300 (≈ 835 µM)	Non-toxic	Non-toxic	0.05 (≈ 0.139 µM)	Non-toxic	Non-toxic	710 (≈ 1980 µM)	Non-toxic	Non-toxic	Non-toxic	Non-toxic	Non-toxic	Non-toxic	MST (L1210 [9]): 20.3 days; MST (L1210 [13]): 19.6 days; Activity (Salmonella typhimurium [20]): Non-toxic; Activity (Salmonella typhimurium [21]): Non-toxic; Activity (Salmonella typhimurium [22]): Non-toxic; Activity (Salmonella typhimurium [23]): Non-toxic; MST (L1210 [24]): 12.8 days
CCCCCOC(=O)Nc1nc(=O)n([C@@H]2O[C@H](C)[C@H]3OC(=O)O[C@H]32)cc1F	Non-toxic	Non-toxic	Non-toxic	Non-toxic	Non-toxic	Non-toxic	140 (≈ 363 µM)	180 (≈ 467 µM)	Non-toxic	Non-toxic	0.08 (≈ 0.208 µM)	Non-toxic	Non-toxic	80 (≈ 208 µM)	Non-toxic	Non-toxic	Non-toxic	Non-toxic	Non-toxic	Non-toxic	Activity (Salmonella typhimurium [20]): Non-toxic; Activity (Salmonella typhimurium [21]): Non-toxic; Activity (Salmonella typhimurium [22]): Non-toxic; Activity (Salmonella typhimurium [23]): Non-toxic; MST (L1210 [24]): 17.3 days
